In publication PMC7072008 (ACS infectious diseases, 2020):
Where two headings read alike, the source gives them in different places.

Columns and labels:
[1] = target: T1, TGR (DTNB reducing activity) (Schistosoma mansoni, UniProt Q962Y6); assay: TGR inhibition confirmatory assay, DTNB reduction; type: biochemical
T1 sequence (Q962Y6 1-598): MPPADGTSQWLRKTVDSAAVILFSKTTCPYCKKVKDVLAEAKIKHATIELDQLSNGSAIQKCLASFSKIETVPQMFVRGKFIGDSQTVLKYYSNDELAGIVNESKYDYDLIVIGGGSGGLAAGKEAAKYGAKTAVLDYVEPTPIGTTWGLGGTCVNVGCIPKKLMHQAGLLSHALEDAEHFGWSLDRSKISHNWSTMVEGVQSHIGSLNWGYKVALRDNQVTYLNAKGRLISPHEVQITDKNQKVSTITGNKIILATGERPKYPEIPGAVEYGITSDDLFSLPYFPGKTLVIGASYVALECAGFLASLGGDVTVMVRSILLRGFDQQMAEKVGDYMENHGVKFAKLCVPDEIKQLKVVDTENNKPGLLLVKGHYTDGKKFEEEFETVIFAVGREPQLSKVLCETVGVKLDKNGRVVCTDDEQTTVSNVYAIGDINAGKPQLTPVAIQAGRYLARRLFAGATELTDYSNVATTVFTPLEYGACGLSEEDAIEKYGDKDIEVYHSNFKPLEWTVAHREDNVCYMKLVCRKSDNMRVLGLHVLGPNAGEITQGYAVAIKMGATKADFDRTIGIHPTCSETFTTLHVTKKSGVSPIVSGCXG

S. mansoni schistosomula = assay: Schistosomula; set-up: species or system Schistosoma mansoni
[2] = target: T2, TGR (GSSG reducing activity) (Schistosoma mansoni, UniProt Q962Y6); assay: TGR inhibition assay, GSSG reduction; type: biochemical; conditions: read-out: IC50 (GSSG); GSSG as substrate
T2 sequence (Q962Y6 1-598): T1 sequence (Q962Y6 1-598)
In short: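 Recombinant wild-type S. mansoni TGR (selenoprotein) was expressed in E. coli BL21 (DE3) with a His-SUMO tag. The tag was removed, leaving Gly-Ser-His at the N-terminus. Inhibition was measured as enzymatic GSSG reduction, run in triplicate.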

[3] = system: S. haematobium adult worms; assay: Ex vivo adult worm killing, continuous exposure; conditions: 10 μM
S. mansoni adult worms [4] = assay: Ex vivo adult worm killing, continuous exposure; set-up: species or system Schistosoma mansoni; conditions: for LD50 against S. mansoni adult worms: 5 days incubation, media and compounds replaced daily
hGR = target: T3, hGR (Homo sapiens, UniProt P00390); assay: Inhibition of human glutathione reductase; type: biochemical; conditions: for Inhibition of hGR: at 2 mM (concentrations as high as 2 mM); for IC50: read-out: hGR IC50; for hGR IC50 fold higher than for TGR: selectivity TGR versus hGR
T3 sequence (P00390 44-522): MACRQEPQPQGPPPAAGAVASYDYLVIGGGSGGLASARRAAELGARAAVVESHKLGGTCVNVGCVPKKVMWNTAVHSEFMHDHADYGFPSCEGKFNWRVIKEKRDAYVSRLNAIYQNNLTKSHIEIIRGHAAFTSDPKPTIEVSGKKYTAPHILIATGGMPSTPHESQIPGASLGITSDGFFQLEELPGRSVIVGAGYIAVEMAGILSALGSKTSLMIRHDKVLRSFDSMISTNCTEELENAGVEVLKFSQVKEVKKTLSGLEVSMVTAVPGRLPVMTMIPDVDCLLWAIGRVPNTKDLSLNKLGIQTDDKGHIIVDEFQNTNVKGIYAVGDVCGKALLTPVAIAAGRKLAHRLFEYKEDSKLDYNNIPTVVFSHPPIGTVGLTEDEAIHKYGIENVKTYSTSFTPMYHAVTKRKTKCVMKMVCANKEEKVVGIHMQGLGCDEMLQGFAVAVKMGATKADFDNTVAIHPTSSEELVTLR

S. mansoni adult worms [5] = assay: Brief; set-up: species or system Schistosoma mansoni
[6] = system: S. mansoni juvenile worms; assay: Ex vivo juvenile worm killing, continuous exposure; set-up: species or system Schistosoma mansoni
Schistosoma mansoni TGR = conditions: read-out: TGR IC50 qHTS, cited from earlier work
TGR [7] = target: T4, TGR (Schistosoma mansoni, UniProt Q962Y6); assay: NADPH-dependence and reversibility of TGR inhibition; type: biochemical; conditions: for Reversibility of TGR inhibition: incubation with NADPH, activity 30 minutes and 3 hours after desalting
T4 sequence (Q962Y6 1-598): T1 sequence (Q962Y6 1-598)

S. japonicum adult worms = assay: Ex vivo adult worm killing, continuous exposure; conditions: 12.5 μM, 120 h
TGR [8] = target: T4, TGR; assay: NADPH oxidase activity of inhibited TGR; type: biochemical; conditions: for H2O2 production compared with untreated TGR: Amplex Red and horseradish peroxidase; for Decrease of NADPH consumption compared with uninhibited TGR: after treatment and desalting
[9] = cited from earlier work
TGR [10] = target: T4, TGR; assay: TGR dimer/monomer analysis by native PAGE; conditions: native PAGE after reaction with compound
[11] = target: TGR activities (DTNB and GSSG reduction) in S. mansoni adult worms (Schistosoma mansoni, UniProt Q962Y6); assay: TGR activity in homogenates of treated worms; conditions: worms cultured in 50 μM compound, harvested before any worm death
In short: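 Adult S. mansoni from infected Swiss-Webster mice, about 10 worm pairs per 1 mL RPMI with 10% FCS, 10 mM glutamine and penicillin/streptomycin, pre-cultured 24 h. Exposed to 50 μM compound in DMSO, refreshed daily; DMSO controls. Worms collected at set times, washed, homogenized and centrifuged; protein measured. NADPH-dependent DTNB and GSSG reduction assayed in triplicate versus time-matched controls.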

schistosomes = conditions: cited from earlier work
parasites = conditions: 5 μM (physiological concentration); cited from earlier work
Schistosoma mansoni = conditions: overnight exposure; cited from earlier work
[12] = read-out: IC50 (DTNB), DTNB as substrate
[13] = read-out: TGR IC50 Confirm, confirmatory assay
[14] = 20 μM, then 5 days in media without compound
[15] = PubChem BioAssay, ref AID485364
[16] = 100 μM, then 5 days in media without compound
[17] = 50 μM, then 5 days in media without compound

SMILES | IC50 [1, 12] | IC50 [1, 13] | Sm Somula, dead (S. mansoni schistosomula; 10 μM, 24 h) | IC50 [2] | LD50 against S. mansoni adult worms (S. mansoni adult worms [4]) | Inhibition of hGR (hGR) | S. mansoni adult worm killing after 1 hr exposure (S. mansoni adult worms [5]; [14]) | IC50 (Schistosoma mansoni TGR; [15]) | further results
COC(=O)CS(=O)(=O)c1nnc(C(Cc2ccccc2)NC(=O)OC(C)(C)C)o1 (stereo not shown) [Compound 1] | 330 ± 70 nM | 330 nM | 10 μM 24 h 99% d^‡ | 390 ± 70 nM | 8.41 µM | did not inhibit | 60% |  | Adult worms Sh, dead ([3]; 144 h): 10 μM 144 h 67% d^‡; Sm juvenile, dead ([6]; 10 μM, 120 h): 10 μM 120 h 39% d^‡
Cc1c(-c2cnccn2)ssc1=S [oltipraz, reference compound] |  |  |  |  | 2 µM |  |  |  | 
COc1ccc(C(Nc2cc(C)ccn2)c2ccc3ccc(C)nc3c2O)cc1 (stereo not shown) [Compound 8] | 130 ± 40 nM | 130 nM |  | 330 ± 50 nM | 12.4 µM | did not inhibit | 10% | 398 nM | Sm Somula, dead (S. mansoni schistosomula; 10 μM, 120 h): 10 μM 120 h 20% d^‡; Adult worms Sm, dead (S. mansoni adult worms [4]; 12.5 μM, 120 h): 12.5 μM 120 h 53% d^‡; Reversibility of TGR inhibition (TGR [7]): reversible inhibition; S. mansoni adult worm killing after 1 hr exposure (S. mansoni adult worms [5]; [16]): 30%; Sm juvenile, dead ([6]; 10 μM, 120 h): 10 μM 120 h 24% d^‡; Adult worms Sj, dead (S. japonicum adult worms): 12.5 μM 120 h 56% d^‡; H2O2 production compared with untreated TGR (TGR [8]): same low amounts of H2O2 as untreated TGR
COc1ccc([N+](=O)[O-])c(S(=O)(=O)c2ccc(Cl)cc2)n1 [Compound 5, TRi-1] | 60 ± 10 nM | 60 nM | 10 μM 24 h 100% d^‡ | 50 ± 10 nM | 10.1 µM |  | about 10% | 100 nM | Tolerability in animal models ([9]; in vivo): well tolerated; IC50 (hGR): 104 µM; hGR IC50 fold higher than for TGR (hGR): 1700 fold; S. mansoni adult worm killing after 1 hr exposure (S. mansoni adult worms [5]; [17]): 60%; Sm juvenile, dead ([6]; 10 μM, 120 h): 10 μM 120 h 57% d^‡
O=[N+]([O-])c1ccc2c(c1)S(=O)(=O)C=C2 [Compound 4, Stattic] | 2010 ± 140 nM | 2010 nM | 10 μM 24 h 100% d^‡ | 2200 ± 200 nM | 7.08 µM |  | about 10% |  | Monomer formation of TGR (TGR [10]): No evidence for monomer formation; IC50 (Schistosoma mansoni TGR; ref Li et al. 2015 [18]): 5440 nM; Adult worms Sm, dead (S. mansoni adult worms [4]; 10 μM, 144 h): 10 μM 144 h 76% d^‡; Tolerability in animal models ([9]; animal models of different diseases): well tolerated; IC50 (hGR): 30.7 µM; hGR IC50 fold higher than for TGR (hGR): 15 fold; S. mansoni adult worm killing after 1 hr exposure (S. mansoni adult worms [5]; [17]): 100%; Sm juvenile, dead ([6]; 10 μM, 72 h): 10 μM 72 h 100% d^‡
CCN(c1ccccc1)S(=O)(=O)c1ccc(NC(=O)c2nc(S(C)(=O)=O)ncc2Cl)cc1 [Compound 2] | 210 ± 20 nM | 210 nM | 10 μM 24 h 100% d^‡ | 230 ± 30 nM | 9.07 µM | did not inhibit | 40% | 398 nM | Sm juvenile, dead ([6]; 10 μM, 24 h): 10 μM 24 h 100% d^‡
CCOC(=O)C(C(=O)OCC)c1cc(Br)c2noc3c2c1C(=O)c1ccccc1-3 [Compound 6] | 140 ± 10 nM | 140 nM |  | 150 ± 20 nM |  | 25% |  | 631 nM | Inhibition of TGR activity (DTNB and GSSG reduction) in worm homogenates [11]: ~ 60%; S. mansoni adult worm killing after 1 hr exposure (S. mansoni adult worms [5]; all concentrations tested (10, 20, 50, 100 μM)): no worm killing
CC(=O)OC[C@H]1O[C@@H]([S-])[C@H](OC(C)=O)[C@@H](OC(C)=O)[C@@H]1OC(C)=O.CCP(CC)CC.[Au+] [auranofin] |  |  |  |  |  |  |  |  | Cure of infected mice (schistosomes): partially cure infected mice; TGR inhibition in the absence of NADPH (TGR [7]; compounds at 20 times the IC50, TGR 50 nM, incubation without NADPH, desalting): found to inhibit TGR; Reversibility of TGR inhibition (TGR [7]): irreversible inhibitors of TGR; Killing of parasites in culture (parasites): kill parasites rapidly; H2O2 production compared with untreated TGR (TGR [8]): same low amounts of H2O2 as untreated TGR; Decrease of NADPH consumption compared with uninhibited TGR (TGR [8]): about 50%
Oc1ccc(CNc2cccc(C(F)(F)F)c2)c2cccnc12 [Compound 7] | 90 ± 20 nM | 90 nM |  | 130 ± 30 nM | 18.2 µM | did not inhibit | 10% | 316 nM | Sm Somula, dead (S. mansoni schistosomula; 12.5 μM, 120 h): 12.5 μM 120 h 61% d^‡; Adult worms Sm, dead (S. mansoni adult worms [4]; 12.5 μM, 120 h): 12.5 μM 120 h 43% d^‡; Cytotoxicity against mammalian cells compared with schistosome worms (Vero cells): notable exception; S. mansoni adult worm killing after 1 hr exposure (S. mansoni adult worms [5]; [16]): 80%; Sm juvenile, dead ([6]; 12.5 μM, 120 h): 12.5 μM 120 h 8% d^‡; Adult worms Sj, dead (S. japonicum adult worms): 12.5 μM 120 h no killing; H2O2 production compared with untreated TGR (TGR [8]): less H2O2 than untreated TGR; Induction of NADPH oxidase activity in TGR (NADPH consumption, superoxide production) (TGR [8]; TGR 500 nM, NADPH 100 μM, 30 min, 20 μM for 1, 2, 5-8, 50 μM for 3 and 4, desalted): lowest NADPH oxidase activity; Decrease of NADPH consumption compared with uninhibited TGR (TGR [8]): about 50%
O=c1c(Cl)c(-n2cc(CO)nn2)cnn1-c1ccccc1 [Compound 3] | 2840 ± 80 nM | 2840 nM | 10 μM 24 h 100% d^‡ | 2490 ± 110 nM | 4.9 µM | 19% | about 10% |  | Adult worms Sh, dead ([3]; 96 h): 10 μM 96 h 100% d^‡; IC50 (Schistosoma mansoni TGR; ref Li et al. 2015 [18]): 6300 nM; Adult worms Sm, dead (S. mansoni adult worms [4]; 10 μM, 72 h): 10 μM 72 h 100% d^‡; S. mansoni adult worm killing after 1 hr exposure (S. mansoni adult worms [5]; [17]): 80%; Sm juvenile, dead ([6]; 10 μM, 48 h): 10 μM 48 h 100% d^‡
O=C(C1CCCCC1)N1CC(=O)N2CCc3ccccc3C2C1 (stereo not shown) [praziquantel, reference compound] |  |  |  |  | 0.5 µM |  |  |  | LD50 of praziquantel (Schistosoma mansoni): 40 µM; S. mansoni adult worm killing after 1 hr exposure (S. mansoni adult worms [5]; [16]): 20%
